Bioassay records: PubChem, Johns Hopkins Ion Channel Center
Sampled rows, rich in hits. Any-hit rate of the full collection: about 2.3%.
TRPC4 inh: inhibitors of mouse TRPC4 channel, primary screen, Fluo4 calcium, HEK293 TRPC4beta/mu-opioid cells; Short transient receptor potential channel 4 (Mus musculus), Q9QUQ5; DAMGO-evoked Fluo4 calcium flux; stronger effect = lower value; B-score at 10 µM; 0.39% of 300,000 active; AID 2247, 2010;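 active means B-score over 3 SD under the library average, no early fluorescence shift, positive overall ratio signal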
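Assay system – HEK293 line stably carrying TRPC4beta and mu-opioid receptor · Doses – single dose · Detection – Fluo4 calcium-dye fluorescence, kinetic read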
TRPC6 inh: mouse TRPC6 channel inhibitors, primary screen, cell-based, HEK293, membrane potential dye | Short transient receptor potential channel 6 (Mus musculus), Q61143 | ACh-evoked depolarization; stronger effect = lower value | B-score at 10 µM | 1.1% of 310,000 active;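 active means B-score under library mean minus 3 SD, initial fluorescence not abnormally high, positive integrated signal ratio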;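 further: B-score derived from integrated fluorescence ratio over the kinetic read; more negative B-score means stronger inhibition of depolarization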
Target sequence (Q61143 whole entry, looked up): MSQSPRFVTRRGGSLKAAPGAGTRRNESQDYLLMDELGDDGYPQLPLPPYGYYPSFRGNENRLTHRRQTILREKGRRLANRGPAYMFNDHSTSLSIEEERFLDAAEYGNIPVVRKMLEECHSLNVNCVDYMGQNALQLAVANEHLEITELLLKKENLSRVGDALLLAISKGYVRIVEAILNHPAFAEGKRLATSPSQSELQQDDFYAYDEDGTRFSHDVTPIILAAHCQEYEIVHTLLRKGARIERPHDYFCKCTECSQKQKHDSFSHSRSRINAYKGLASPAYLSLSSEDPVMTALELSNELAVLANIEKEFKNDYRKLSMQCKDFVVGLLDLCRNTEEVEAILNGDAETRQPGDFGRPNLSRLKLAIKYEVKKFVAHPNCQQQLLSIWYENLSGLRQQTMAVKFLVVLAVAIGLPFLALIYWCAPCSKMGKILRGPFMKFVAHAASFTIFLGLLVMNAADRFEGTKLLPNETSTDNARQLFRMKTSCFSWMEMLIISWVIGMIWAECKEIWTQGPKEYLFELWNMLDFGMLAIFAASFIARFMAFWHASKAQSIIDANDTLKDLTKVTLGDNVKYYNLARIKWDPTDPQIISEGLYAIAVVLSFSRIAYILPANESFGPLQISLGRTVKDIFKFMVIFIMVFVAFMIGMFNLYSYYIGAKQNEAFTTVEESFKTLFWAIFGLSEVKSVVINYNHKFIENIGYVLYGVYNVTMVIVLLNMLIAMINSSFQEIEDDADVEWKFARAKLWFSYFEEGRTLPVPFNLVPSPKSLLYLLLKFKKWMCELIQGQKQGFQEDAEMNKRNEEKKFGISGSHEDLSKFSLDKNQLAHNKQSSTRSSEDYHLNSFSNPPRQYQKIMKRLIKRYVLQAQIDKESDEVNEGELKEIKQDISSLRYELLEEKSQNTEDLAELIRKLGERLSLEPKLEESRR
TRPC4 agonist: activators of mouse TRPC4 channel, primary screen, Fluo4 calcium, HEK293 TRPC4beta/mu-opioid cells; Fluo4 calcium fluorescence; stronger effect = higher value; B-score at 10 µM; 0.49% of 310,000 active;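 active means B-score above 5 SD of library B-scores, and initial fluorescence ratio not above library mean plus 5 SD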;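 further: positive B-score marks a calcium rise read as TRPC4 activation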
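Technique: kinetic Fluo4 calcium fluorescence; Test system: TRPC4beta and mu-opioid receptor HEK293 stable cells; Measure: B-scored integrated calcium fluorescence ratio; Benchmarks: low control buffer alone, high control maximal DAMGO; Schedule: 45 min room-temperature Fluo4 loading, 110 s read.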
TRPC4 PAM: positive allosteric modulators of TRPC4, primary screen, cell-based, mouse TRPC4beta, HEK293 mu-opioid, Fluo-4 calcium | Short transient receptor potential channel 4 (Mus musculus), Q9QUQ5 | DAMGO EC20, Fluo-4 Ca2+ flux; stronger effect = higher value | B-score at 10 µM | 0.42% of 310,000 active;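 active means B-score of calcium response area above 5 SD of library B-scores, with initial fluorescence ratio within 5 SD of library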;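 further: B-score of integrated fluorescence ratio over time as area under calcium response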
TRPC6 activator: mouse TRPC6 channel activators, primary screen, cell-based, HEK293, membrane potential dye | B-score at 10 µM | Short transient receptor potential channel 6 (Mus musculus), Q61143 | HEK293-TRPC6 membrane potential dye fluorescence; stronger effect = higher value | 0.13% of 310,000 active | AID 2550, 2010;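 active means B-score of the integrated fluorescence ratio above library mean plus 3 SD, and starting fluorescence ratio within library mean plus 5 SD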;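 further: higher score means more depolarization so channel activation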
TRPC4 spec 2: mouse TRPC4 off-target activity of TRPC6 inhibitors, second screen. shares compounds with TRPC6 inh. HEK293 TRPC4/MOR, membrane potential dye fluorescence; channel activated by saturating DAMGO dose. inhibition, % at 10 µM. 42% of 920 active;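 active means compounds whose fluorescence signal differed from control wells by over 3 SD, either direction, in both duplicate plates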
TRPC4 spec: mouse TRPC4 modulation by TRPC6 hits, confirmation, selectivity assay for TRPC6 inhibitor project, cell-based, HEK293 TRPC4/mu-opioid, membrane potential dye | 61% of 920 active | membrane potential fluorescence | activity change, negative = inhibition, % at 10 µM | shares compounds with TRPC6 inh | AID 2777, 2010;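 active means rise or fall in signal beyond 3 SD of buffer-only wells in both replicate plates, either sign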;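 further: integrated kinetic ratio of fluorescence range over baseline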
HEK293 MPD ctr 2-1: nonspecific membrane potential effects, parental HEK293, confirmation, counter-screen for TRPC6 inhibitor project, cell-based, second counter screen; shares compounds with TRPC6 inh; parental HEK293 membrane potential dye fluorescence; maximal acetylcholine challenge after compound addition; signal change vs control, % at 10 µM; 31% of 920 active;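 active means membrane potential signal moving either way by over 3 SD of the maximum-effect control, in both duplicate plates, meaning non-specific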
HEK293 MPD ctr-1: membrane potential modulation in parental HEK293, confirmation, counter-screen for TRPC6 inhibitor project, cell-based; shares compounds with TRPC6 inh; parental HEK293 membrane potential dye fluorescence; membrane potential signal change, % at 10 µM; 60% of 920 active;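 active means membrane potential signal shifting up or down by more than 3 SD of buffer-only wells, on both duplicate plates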
HEK293 MPD ctr-2: parental HEK293 membrane potential modulation, confirmation, counter-screen for TRPC6 modulator project, cell-based; shares compounds with TRPC6 inh; membrane potential dye fluorescence; membrane potential signal change, % at 10 µM; 51% of 2,400 active; AID 488924, 2010;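 active means membrane potential signal moves up or down beyond 5 SD from buffer-only wells, on both duplicate plates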
HEK293 MPD ctr 2-2: second counter-screen for TRPC6 modulators: effect in parental HEK293 cells. shares compounds with TRPC6 inh. AID 488926. 14% of 2,400 active. inhibition, % at 10 µM. membrane potential dye fluorescence; after compound, maximal acetylcholine stimulation;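 active means membrane potential signal drops by more than 5 SD from the mean control signal, in both duplicate plates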;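 further: plate controls were acetylcholine ECmax control wells for no effect and buffer only wells for full effect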
TRPC4/MOR mod: TRPC4 modulation by TRPC6 hit compounds, confirmation, selectivity assay for TRPC6 modulator project, cell-based, HEK293 TRPC4/mu-opioid, membrane potential dye, mouse; shares compounds with TRPC6 inh; membrane potential fluorescence; percent change from control (negative = decrease, positive = increase), % at 10 µM; 69% of 2,400 active; AID 488927, 2010;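 active means membrane potential signal moved up or down beyond 5 SD of buffer control wells, in both duplicate plates, actives on both sides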;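 further: plate controls were assay buffer wells for no effect and DAMGO maximal-effect wells for full effect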
TRPC4 ctr inh 2: second check of whether TRPC6 modulators also affect mouse TRPC4 | 55% of 2,400 active | HEK293 TRPC4/mu-opioid, membrane potential dye fluorescence; stimulated with maximal-effect DAMGO | shares compounds with TRPC6 inh | inhibition, % at 10 µM;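 active means drop in membrane potential signal beyond 5 SD of the control wells in both duplicate plates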;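 further: TRPC4 counter screen for TRPC6 hits run under conditions tuned for TRPC6 not TRPC4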
TRPC6 inh conf: mouse TRPC6 channel inhibitors, confirmation, HEK293 cells, membrane potential dye, duplicate. ACh-evoked depolarization. inhibition, % at 10 µM. shares compounds with TRPC6 inh. 43% of 3,300 active;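 active means fluorescence ratio falls more than 5 SD below the full-stimulation control mean, in both duplicate runs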;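 further: integrated fluorescence ratio of peak minus minimum over baseline after agonist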
TRPC6 act conf: mouse TRPC6 channel activators, confirmation, HEK293 cells, membrane potential dye, duplicate. HEK293-TRPC6 membrane potential dye fluorescence, FDSS. AID 488961, 2010. 11% of 2,800 active. activation, % at 10 µM. shares compounds with TRPC6 inh;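 active means ratio signal rise beyond 5 SD above unstimulated control wells' mean, seen in both duplicate runs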;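 further: plate controls were buffer EC0 wells for no effect and acetylcholine ECmax response for full effect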
* hit, by the source's call; i = inactive; . = no result given.

SMILES	TRPC4 inh	TRPC6 inh	TRPC4 agonist	TRPC4 PAM	TRPC6 activator	HEK293 MPD ctr-2	HEK293 MPD ctr 2-2	TRPC4/MOR mod	TRPC4 ctr inh 2	TRPC6 inh conf	TRPC6 act conf	others
O=C(Nc1cccc(C(F)(F)F)c1)C1CCN(S(=O)(=O)c2cccnc2)CC1	i	i	i	i	i	.	.	.	.	.	.
CCN(CC)C(=O)N1c2ccccc2C=Cc2ccccc21	i	i	i	i	i	.	.	.	.	.	.
c1ccc(-c2nc(NCCCn3ccnc3)c3ccccc3n2)cc1	i	-5.2*	i	i	i	-220%*	i	-50%*	72%*	61%*	i
Cc1ccc(N(CC(O)CN2CCCCC2)S(=O)(=O)c2ccccc2)cc1 (centres undefined)	i	i	i	i	i	.	.	.	.	.	.
CC1CCCCN1S(=O)(=O)c1cnc(Cl)c(Br)c1 (centres undefined)	i	i	i	i	18*	i	i	i	i	.	164%*
CCC(C)(C)NC(=O)C(c1ccccc1Cl)N(C(=O)CCC(=O)Nc1cc(C)on1)c1ccc(NC(C)=O)cc1 (centres undefined)	i	i	i	i	i	.	.	.	.	.	.
CN(C)C(C)(C)C#CC(O)(c1ccccc1)c1ccccc1	i	-8.4*	i	i	i	.	.	.	.	67%*	i	TRPC4 spec 2=i;TRPC4 spec=-0.1%*;HEK293 MPD ctr 2-1=11%*;HEK293 MPD ctr-1=4.5%*
Cc1nonc1NC(=O)CSc1ccccn1	i	-5.7*	i	i	i	i	i	i	i	i	i
Cc1ccsc1C(=O)N1CCN(S(=O)(=O)c2cccc(F)c2)CC1	i	i	i	i	i	.	.	.	.	.	.
CSc1nc2c(c(=O)[nH]1)C(c1cccc(Br)c1)CC(=O)N2 (centres undefined)	i	i	i	i	i	.	.	.	.	.	.
COC(=O)CC1C(=O)NCCN1C(=O)c1cc(OC)c(OC)cc1OC (centres undefined)	i	i	i	i	i	.	.	.	.	.	.
O=C(CSc1nc2ccccc2c(=O)[nH]1)c1cccs1	i	i	i	i	i	.	.	.	.	.	.
CCC1(CC)NC(=O)N(CC(=O)OCC(=O)Nc2ncc(Cl)cc2Cl)C1=O	i	i	i	i	i	.	.	.	.	.	.
CCOC(=O)c1c(N=CN(C)C)c2cc([N+](=O)[O-])cnc2n1C	i	-5.7*	i	i	i	-146%*	i	-23%*	44%*	54%*	i
CN(C)CCN(C(=O)CN1C(=O)c2ccccc2C1=O)c1nc2cc3c(cc2s1)OCO3	i	i	i	i	i	.	.	.	.	.	.
Cc1ccc(N(CC(=O)NC(C)(C)C)C(=O)CNC(=O)c2cccs2)cc1C	i	i	i	i	i	.	.	.	.	.	.
COc1ccccc1N1CC(O)=C(c2nc3ccccc3c(=O)[nH]2)C1=N	i	-5*	i	i	i	i	i	9.0%*	i	i	.
CC(=O)NCCc1nc2ccccc2n1Cc1cc(C)ccc1C	i	-5.1*	i	i	i	i	i	17%*	i	i	i
Cc1cc(C)c(S(=O)(=O)c2cccc(C)c2C)c(=O)[nH]1	i	i	i	i	i	.	.	.	.	.	.
Cc1cccn2c(=O)c3cc(C(=O)NCCc4ccccc4)c(=N)n(CCCn4ccnc4)c3nc12	i	-6.2*	i	i	i	i	100%*	i	i	i	i
CCCN1CCC(NC(=O)Cc2ccccc2C)CC1	i	i	i	i	i	.	.	.	.	.	.
CCn1cc(C(=O)OCc2ccc(F)cc2)c(=O)c2ccc(C)nc21	i	-10*	i	i	i	-340%*	84%*	-52%*	65%*	64%*	i
COc1ccc(C)cc1NC(=O)Cn1c(=O)oc2ccccc21	i	i	i	i	i	.	.	.	.	.	.
